MITF TRPM1 HTS: increases MITF-driven TRPM1 promoter luciferase signal; SK-MEL-5 TRPM1-promoter luciferase, 24 h; % of positive control, neutral wells = 0; activation, % at 12.5 µM; 300,000 compounds, 0.75% hits; AID 588334;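 active means mean activation of at least 80% with every replicate also reaching 80%; inconclusive means mean reaches 80% but some replicate falls short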;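 further: 0% = neutral control wells and 100% = parthenolide positive control wells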
PGC1a acetyl inh: modulators of PGC1a acetylation. inhibition, % at 15.6 µM. 350,000 compounds, 0.17% hits. U2OS PGC1a acetylation, AlphaScreen anti-acetyl-lysine; with virally co-expressed GCN5 acetyltransferase;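 active means every replicate shows inhibition of at least 40%; inconclusive means mean inhibition at least 40% but some replicate below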;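 further: 0% = neutral control wells and 100% = positive control wells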
Wnt bcat act: activates Wnt/beta-catenin signaling in a reporter cell assay. AID 743398. activation, % at 9.35 µM. activator, plate reader. 300,000 compounds, 1.2% hits; in the data active means activation above about 30%, passing the limit was not always enough; inconclusive means no clear call, values can overlap the other calls;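 further: 0% = neutral control wells and 100% = positive control wells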
Cneo AK release: causes C. neoformans cell lysis. adenylate kinase release luminescence, 4 h; normalised: neutral wells 0, clomiphene wells 100. lysis activity, % at 15 µM. 360,000 compounds, 0.2% hits;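 active means mean lysis activity across replicates of at least 80%, whatever share of replicates individually reach that level; inactive means mean lysis activity below 80%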
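Test system: log-phase Cryptococcus neoformans yeast cells. Input: 5 × 10^6 yeast cells/mL. Medium: fresh YPD growth medium. Doses: single dose. Incubation: static 4 h at 37 °C with compound, 1 h detection. Measured by: luminescent adenylate kinase detection reagent. Read-out: signal increase indicating cell lysis. Benchmarks: Clomiphene.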
Numbers without * were called inactive; ? = inconclusive; / = no result given. Rows were chosen to be rich in hits. Some 1.5% of all compounds tested hit in one or more screens of this group.

SMILES	MITF TRPM1 HTS	PGC1a acetyl inh	Wnt bcat act	Cneo AK release
CCOC(=O)c1cnc(SCc2cccc(C)c2)nc1N	61	18	40*	0
C[C@@H]1CN([C@H](C)CO)C(=O)c2cc(NS(=O)(=O)c3cn(C)cn3)ccc2O[C@H]1CN(C)C(=O)Nc1cccc2ccccc12	/	-7	/	100*
COc1ccccc1C(=O)Nc1ccc2c(c1)C(=O)N(C)C[C@H](OC)[C@@H](C)CN(CC1CC1)[C@@H](C)CO2	/	-7	/	96*
COc1ccccc1C#Cc1ccc([C@H]2[C@H](CO)N3CCCCN(C(=O)C4CCCC4)C[C@@H]23)cc1	/	-9	/	3
C[C@@H]1CCCCO[C@@H](CN(C)Cc2ccncc2)[C@@H](C)CN([C@@H](C)CO)C(=O)c2cc(NC(=O)c3ccncc3)ccc2O1	/	-2	/	89*
O=C(C[C@H]1CC[C@H]2[C@@H](COC[C@H](O)CN2Cc2ccc(Oc3ccccc3)cc2)O1)N1CCc2ccccc2C1	/	1	/	51
O=C(Nc1ccc(N2CCCC2)cc1)c1cccc(Cl)c1	102*	3	33*	-1
COc1ccc(S(=O)(=O)N[C@@H]2C=C[C@H](CC(=O)NCCc3ccncc3)O[C@@H]2CO)cc1	/	-1	/	-1
COc1ccccc1Nc1nc2ccccc2n1C	92*	5	14	-2
Nc1nnc(CC(=O)N/N=C/c2ccccc2OCc2ccccc2F)s1	/	/	7	/
Cc1cc(NCc2ccccc2)n2ncc(-c3ccccc3)c2n1	104*	5	28	-21
Cc1cc(C)c(C#N)c(SCC(=O)Nc2ccc3c(c2)OCO3)n1	25	5	42*	-1
CC(C)NC(=O)Nc1ccc2c(c1)C(=O)N([C@H](C)CO)C[C@@H](C)[C@@H](CN(C)Cc1ccncc1)OCCCC[C@H](C)O2	/	1	/	2
Cc1ccc(S(=O)(=O)N(C)C[C@@H]2Oc3ccc(NS(=O)(=O)c4ccc(Cl)cc4)cc3CC(=O)N([C@H](C)CO)C[C@H]2C)cc1	/	16	/	2
O=C(c1ccc(Cl)cc1)c1coc2ccc(O)cc12	87*	-14	/	-4
C[C@@H]1CN([C@H](C)CO)C(=O)c2cc(NC(=O)NC3CCCCC3)ccc2O[C@@H](C)CCCCO[C@H]1CN(C)Cc1ccccc1	/	20	/	1
CCN(CC)c1ccc(NC(=O)c2cccnc2)cc1	57	13	37*	-2
O=C(O)c1ccc(Nc2nc3c(s2)CCCC3)cc1	-64	0	-3	/
CCCc1ccc(OCc2nc(-c3ccc(NC(=O)c4cccs4)cc3)no2)cc1	94*	-9	1	-3
COc1cccc(S(=O)(=O)N2CCCCN3[C@H](C2)[C@@H](c2ccc(C#CCC(C)C)cc2)[C@@H]3CO)c1	/	-15	/	-1
CO[C@H]1CN(C)C(=O)c2ccc(NC(C)=O)cc2OC[C@@H](C)N(C(=O)C2CCOCC2)C[C@H]1C	/	-3	/	-2
Cc1cc(C)c2nc(N3CCN(C(=O)c4cccs4)CC3)sc2c1	2	/	2	148*
Cc1[nH]n(-c2cccc(Cl)c2)c(=O)c1C=NC12CN3CN(CN(C3)C1)C2	8	-1	/	2
O=C(Nc1ccc(NC(=O)C2CCCCC2)nc1)c1cccs1	53	/	55*	/
CN(C)CC(O)c1ccc(C=Cc2ccc(Cl)cc2)cc1 (configuration not stated)	-78	51*	?	6
SMILES	MITF TRPM1 HTS	PGC1a acetyl inh	Wnt bcat act	Cneo AK release
Cc1ccc(NC(=O)c2ccc3c(c2)CCN3S(C)(=O)=O)cc1	/	/	45*	-1
CCOP(=O)(OCC)C(NC(=O)/C=C/c1ccc(OC)cc1)c1ccccc1 (configuration not stated)	9	/	34*	/
C[C@H]1CN([C@@H](C)CO)C(=O)Cc2cc(NC(=O)C3CC3)ccc2O[C@@H]1CN(C)Cc1ccccc1	/	/	/	-3
COc1ccc(NC(=O)Nc2ccc3c(c2)C(=O)N([C@H](C)CO)C[C@@H](C)[C@H](CN(C)S(=O)(=O)c2ccc(Cl)cc2)OCCCC[C@@H](C)O3)cc1	/	-16	/	87*
O=C(COc1ccc(Cl)cc1Cl)NC(=O)N1CCCCC1	95*	/	/	/
COc1ccc2c3c([nH]c2c1)[C@H](CO)N(CC1CC1)CC31CCN(Cc2ccccc2F)CC1	/	-4	/	/
C[C@@H]1CN([C@H](C)CO)C(=O)c2cc(NS(=O)(=O)c3ccc(Cl)cc3)ccc2O[C@@H](C)CCCCO[C@@H]1CN(C)CC1CCCCC1	/	-8	/	-14
Cc1ccc(C(=O)NC(=S)Nc2cccnc2Cl)cc1	145*	6	41*	-2
O=C1c2ccccc2C(=O)N1CCCc1c[nH]c2ccccc12	44	-1	/	-6
O=C(C1CCOCC1)N1C[C@H]2[C@@H](c3ccccc31)[C@@H](CO)N2Cc1ccccc1Cl	/	-13	/	100*
C[C@H]1CN([C@@H](C)CO)S(=O)(=O)c2ccc(-c3cccnc3)cc2O[C@@H]1CN(C)C(=O)C1CC1	/	0	/	/
CC(=O)c1cccc(Nc2nc(-c3ccccc3)cs2)c1	130*	-11	21	-1
O=C(NCc1cccc(Cl)c1)c1ccc2c(c1)OCCO2	7	14	3	-3
C/C(=N/OC(=O)C1CC1)c1cc(-c2ccc(Cl)cc2)no1	89*	/	8	/
CN(C(=O)CSc1ncnc2ccccc12)C1CCCCC1	104*	/	24	0
Cc1ccc(NCc2ccco2)cc1C	35	/	18	/
C(/CCc1ccccc1)=N\Nc1nc2ccccc2[nH]1	5	-8	40*	/
Cc1ccc(-c2cc(-c3ccccc3)no2)cc1	41	-7	24	-3
C[C@H]1CN([C@@H](C)CO)C(=O)Cc2cc(NC(=O)C3CC3)ccc2O[C@@H]1CN(C)Cc1ccncc1	/	2	/	-4
CCCN(C)C[C@H]1Oc2cc(-c3cccnc3)ccc2S(=O)(=O)N([C@@H](C)CO)C[C@H]1C	/	-8	/	0
O=C(C[C@H]1C[C@H]2c3cc(NC(=O)C4CCC4)ccc3O[C@H]2[C@@H](CO)O1)NCc1ccc(-c2ccccc2)cc1	/	-6	/	-4
COc1cccc(N=c2oc3ccccc3cc2-c2nc3ccccc3[nH]2)c1	-11	-8	47*	0
CC1=NN(c2ccc(C)c(C)c2)C(=O)/C1=C\C=C\c1ccc([N+](=O)[O-])o1	-83	59*	-17	/
O=c1[nH]c(S)nc2sc3c(c12)CCCC3	/	8	/	-3
C[C@@H]1CN([C@@H](C)CO)C(=O)c2cc(NS(=O)(=O)c3ccc(F)cc3)ccc2O[C@@H](C)CCCCO[C@H]1CN(C)CC1CC1	/	2	/	1
SMILES	MITF TRPM1 HTS	PGC1a acetyl inh	Wnt bcat act	Cneo AK release
Fc1ccccc1CSc1nnc(-c2cccnc2)o1	37	/	40*	/
Cc1noc(C)c1NC(=O)N(C)C[C@H]1Oc2c(NC(=O)Nc3ccccc3)cccc2C(=O)N([C@H](C)CO)C[C@H]1C	/	-1	/	/
C[C@H](CO)N1C[C@H](C)[C@@H](CN(C)C)Oc2ccc(NS(=O)(=O)c3ccc(Cl)cc3)cc2C1=O	/	-1	/	-1
COc1cccc(C(=O)c2ncc(C(F)(F)F)cc2Cl)c1	15	/	1	/
O=C(/C=C/c1cccnc1)/C=C/c1cccnc1	-96	81*	-20	-4
C[C@@H]1CN([C@H](C)CO)C(=O)c2cc(C#Cc3ccccc3)cnc2O[C@H]1CN(C)S(=O)(=O)c1ccccc1F	/	-3	/	45

High-throughput results (PubChem BioAssay)
